{"data": "Measured values gathered from unrelated publications", "Neuronal acetylcholine receptor; alpha3/beta4": "Neuronal acetylcholine receptor; alpha3/beta4 (Rattus norvegicus, UniProt P04757+P12392)", "HTR2B": "5-hydroxytryptamine receptor 2B (HTR2B, Homo sapiens, UniProt P41595)", "note": "Protocols differ between the studies behind these lines."}
{"Structure (SMILES)": "COc1ccc2c3c([nH]c2c1)CCN(C)CC3", "target": "Neuronal acetylcholine receptor; alpha3/beta4", "assay": "ion current, antagonist, two-electrode voltage clamp", "conditions": "oocytes", "measurement": "IC50", "result": "31.4 µM"}
{"Structure (SMILES)": "CC[C@H](C)[C@H](NC(C)=O)C(=O)N[C@@H](CCC(=O)O)C(=O)N[C@H](C(=O)N[C@H](C=O)CC(=O)O)[C@@H](C)O", "target": "Caspase-4 (CASP4, Homo sapiens, UniProt P49662)", "assay": "enzyme activity, inhibitor", "measurement": "IC50", "result": "0.555 µM"}
{"Structure (SMILES)": "COC(=O)c1cc(N(C)C(=O)c2ccn3ncc(-c4ccc(C(=O)O)cc4)c3c2)ccc1Cl", "target": "Rho-associated protein kinase 2 (ROCK2, Homo sapiens, UniProt O75116)", "assay": "enzyme activity, inhibitor", "measurement": "IC50", "result": "> 30 µM"}
{"Structure (SMILES)": "Cn1ccc2cc3c(cc21)CCN3C(=O)Nc1cccnc1", "target": "HTR2B", "assay": "ligand displacement, radioligand", "measurement": "Ki", "result": "0.0064 µM"}
{"Structure (SMILES)": "CN(C)C(=N)N=C(N)N", "target": "speB (Escherichia coli, UniProt P60651)", "assay": "enzyme activity, inhibitor, absorbance", "conditions": "pH 6.5", "measurement": "Ki", "result": "1180 µM"}
{"Structure (SMILES)": "O=S(=O)(O)c1ccc2c(N=Nc3c(O)ccc4ccccc34)cccc2c1", "target": "Bcl-2-related protein A1 (Mus musculus, UniProt Q07440, C113S/P104K)", "assay": "ligand displacement, FP", "measurement": "IC50", "result": "32 µM"}
{"Structure (SMILES)": "COc1ccc2[nH]c3c(c2c1)CCN(C)CC3", "target": "Neuronal acetylcholine receptor; alpha3/beta4", "assay": "ion current, antagonist, two-electrode voltage clamp", "conditions": "oocytes", "measurement": "IC50", "result": "21.3 µM"}
{"Structure (SMILES)": "CNC(=O)c1ccc(-c2cnn3ccc(C(=O)N(C)c4ccc(Cl)c(C(=O)OC)c4)cc23)cc1", "target": "HTR2B", "assay": "cell-free assay", "measurement": "IC50", "result": "> 30 µM"}
{"Structure (SMILES)": "Cc1cc(-c2ccccc2)nnc1NCCN1CCNCC1", "target": "HTR2B", "assay": "calcium signal, antagonist, fluorescence", "measurement": "IC50", "result": "0.054 µM"}
{"Structure (SMILES)": "CC(C)N(CCc1c[nH]c2cccc(OC(=O)CCCC(=O)O)c12)C(C)C", "target": "HTR2B", "assay": "ligand displacement, radioligand", "measurement": "IC50", "result": "3.6 µM"}
